The text below walks through data of the M2OR odorant receptor database.

Common to all, as to conditions: stereoisomer not certain
Test [1] has as its target T1, UniProt E9PVX1.
T1 sequence (whole entry): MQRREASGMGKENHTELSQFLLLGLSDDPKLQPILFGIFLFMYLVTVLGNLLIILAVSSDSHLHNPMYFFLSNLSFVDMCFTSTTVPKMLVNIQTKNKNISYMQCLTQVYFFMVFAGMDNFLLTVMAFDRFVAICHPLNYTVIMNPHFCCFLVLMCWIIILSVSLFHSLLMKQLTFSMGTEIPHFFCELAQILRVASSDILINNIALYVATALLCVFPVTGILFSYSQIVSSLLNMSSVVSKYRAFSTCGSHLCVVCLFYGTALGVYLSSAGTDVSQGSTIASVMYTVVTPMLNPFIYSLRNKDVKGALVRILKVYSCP
Put shortly: (§1)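 Transient luciferase assays in mammalian cell lines were common, though methods varied by source. The values come from published papers and their supplementary material, with extra details from the original authors when needed. Responsive refers to a measured signal the original authors judged statistically different from baseline, and non-responsive (inactive) to the remainder.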

Test [2] has as its target T2, UniProt E9PZ66.
T2 sequence (whole entry): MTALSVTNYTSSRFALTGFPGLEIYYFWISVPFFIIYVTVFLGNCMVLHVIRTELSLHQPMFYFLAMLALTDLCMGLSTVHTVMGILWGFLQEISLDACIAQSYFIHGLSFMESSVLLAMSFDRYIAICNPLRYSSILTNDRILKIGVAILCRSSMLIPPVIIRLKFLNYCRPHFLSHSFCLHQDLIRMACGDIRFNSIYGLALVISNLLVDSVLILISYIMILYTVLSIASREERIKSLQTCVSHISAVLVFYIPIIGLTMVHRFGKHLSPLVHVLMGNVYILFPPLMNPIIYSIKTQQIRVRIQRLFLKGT
The method in brief:
as §1

Test [3] has as its target T3, UniProt E9Q4X7.
T3 sequence (whole entry): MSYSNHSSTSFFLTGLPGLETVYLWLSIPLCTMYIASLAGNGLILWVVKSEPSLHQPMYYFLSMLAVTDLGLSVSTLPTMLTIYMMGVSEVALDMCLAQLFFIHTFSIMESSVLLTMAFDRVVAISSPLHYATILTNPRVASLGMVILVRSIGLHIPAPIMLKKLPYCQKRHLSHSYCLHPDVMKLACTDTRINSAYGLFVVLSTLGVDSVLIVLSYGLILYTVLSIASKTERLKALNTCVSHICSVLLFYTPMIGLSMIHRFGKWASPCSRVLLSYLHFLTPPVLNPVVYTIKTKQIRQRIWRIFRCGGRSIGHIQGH
The method in brief: as §1

Test [4] deals with T4, UniProt E9Q546.
T4 sequence (whole entry): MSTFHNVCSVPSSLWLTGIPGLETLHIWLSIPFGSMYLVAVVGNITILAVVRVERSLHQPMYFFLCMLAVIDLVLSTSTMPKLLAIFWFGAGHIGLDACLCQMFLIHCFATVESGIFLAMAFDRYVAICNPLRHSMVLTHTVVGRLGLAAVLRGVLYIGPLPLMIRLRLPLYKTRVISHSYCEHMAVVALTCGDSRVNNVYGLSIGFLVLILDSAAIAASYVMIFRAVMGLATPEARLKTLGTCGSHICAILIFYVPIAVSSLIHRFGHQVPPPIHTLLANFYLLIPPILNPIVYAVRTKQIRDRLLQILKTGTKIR
The method in brief:
as §1

In test [5] the target is T5, UniProt E9Q6Z7.
T5 sequence (whole entry): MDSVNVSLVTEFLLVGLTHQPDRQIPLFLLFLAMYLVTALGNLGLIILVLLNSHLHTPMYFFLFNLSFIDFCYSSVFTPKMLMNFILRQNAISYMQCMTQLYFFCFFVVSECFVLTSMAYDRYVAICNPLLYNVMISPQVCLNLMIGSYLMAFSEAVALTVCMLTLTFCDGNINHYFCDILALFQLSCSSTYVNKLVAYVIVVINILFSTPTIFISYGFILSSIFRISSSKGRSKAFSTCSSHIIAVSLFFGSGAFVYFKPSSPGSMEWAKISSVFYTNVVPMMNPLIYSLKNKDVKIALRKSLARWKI
Put shortly:
as §1

Test [6] deals with T6, UniProt L7MU75.
T6 sequence (whole entry): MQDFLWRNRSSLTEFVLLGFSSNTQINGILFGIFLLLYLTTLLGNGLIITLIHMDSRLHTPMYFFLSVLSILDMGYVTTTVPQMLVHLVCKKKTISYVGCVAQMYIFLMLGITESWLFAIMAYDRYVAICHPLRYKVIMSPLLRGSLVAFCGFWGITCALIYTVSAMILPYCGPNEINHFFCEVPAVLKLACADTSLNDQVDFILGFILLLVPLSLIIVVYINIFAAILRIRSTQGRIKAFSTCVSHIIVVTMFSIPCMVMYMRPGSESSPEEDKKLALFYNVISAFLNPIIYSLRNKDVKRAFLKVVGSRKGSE
The method in brief:
as §1

In test [7] the target is T7, UniProt L7N210.
T7 sequence (whole entry): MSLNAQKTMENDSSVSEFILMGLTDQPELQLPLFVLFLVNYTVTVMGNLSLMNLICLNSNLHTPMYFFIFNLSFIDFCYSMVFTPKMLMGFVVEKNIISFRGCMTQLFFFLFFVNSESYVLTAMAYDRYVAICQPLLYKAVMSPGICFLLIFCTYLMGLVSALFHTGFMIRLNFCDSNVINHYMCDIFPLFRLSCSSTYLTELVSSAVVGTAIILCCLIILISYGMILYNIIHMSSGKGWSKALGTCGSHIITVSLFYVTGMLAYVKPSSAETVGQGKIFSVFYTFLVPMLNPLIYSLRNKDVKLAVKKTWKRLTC
The method in brief: as §1

Test [8] concerns the target T8, UniProt Q3KPB0.
T8 sequence (whole entry): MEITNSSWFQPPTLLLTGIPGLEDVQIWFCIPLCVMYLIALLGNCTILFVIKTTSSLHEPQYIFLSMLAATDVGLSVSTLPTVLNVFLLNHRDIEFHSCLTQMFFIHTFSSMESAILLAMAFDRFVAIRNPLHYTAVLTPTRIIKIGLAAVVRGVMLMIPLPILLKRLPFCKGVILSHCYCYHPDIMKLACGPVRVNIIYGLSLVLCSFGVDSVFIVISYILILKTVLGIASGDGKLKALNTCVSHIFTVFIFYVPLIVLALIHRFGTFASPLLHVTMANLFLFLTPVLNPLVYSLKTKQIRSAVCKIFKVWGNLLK
Put shortly: as §1

The target of test [9] is T9, UniProt Q3U0P3.
T9 sequence (whole entry): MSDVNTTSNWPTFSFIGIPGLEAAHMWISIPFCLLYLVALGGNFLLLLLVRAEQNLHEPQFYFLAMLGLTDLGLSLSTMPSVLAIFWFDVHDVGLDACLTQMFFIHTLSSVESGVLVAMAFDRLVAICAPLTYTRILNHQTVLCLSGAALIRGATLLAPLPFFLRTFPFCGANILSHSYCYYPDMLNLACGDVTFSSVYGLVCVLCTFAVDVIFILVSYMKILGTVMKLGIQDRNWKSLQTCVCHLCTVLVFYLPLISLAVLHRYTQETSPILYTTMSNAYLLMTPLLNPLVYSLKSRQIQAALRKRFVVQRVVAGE
Put shortly:
as §1

The target in test [10] is T10, UniProt Q7TQU8.
T10 sequence (whole entry): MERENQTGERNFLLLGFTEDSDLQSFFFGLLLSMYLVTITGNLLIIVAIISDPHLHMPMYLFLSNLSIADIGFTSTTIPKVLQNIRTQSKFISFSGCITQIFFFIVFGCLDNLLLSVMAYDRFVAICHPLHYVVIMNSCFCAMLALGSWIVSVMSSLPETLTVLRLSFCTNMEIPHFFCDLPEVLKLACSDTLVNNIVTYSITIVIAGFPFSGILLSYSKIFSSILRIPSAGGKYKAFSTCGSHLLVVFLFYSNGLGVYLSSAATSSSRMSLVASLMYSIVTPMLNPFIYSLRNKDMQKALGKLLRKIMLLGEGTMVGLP
The method in brief:
as §1

Test [11] deals with T11, UniProt Q7TR79.
T11 sequence (whole entry): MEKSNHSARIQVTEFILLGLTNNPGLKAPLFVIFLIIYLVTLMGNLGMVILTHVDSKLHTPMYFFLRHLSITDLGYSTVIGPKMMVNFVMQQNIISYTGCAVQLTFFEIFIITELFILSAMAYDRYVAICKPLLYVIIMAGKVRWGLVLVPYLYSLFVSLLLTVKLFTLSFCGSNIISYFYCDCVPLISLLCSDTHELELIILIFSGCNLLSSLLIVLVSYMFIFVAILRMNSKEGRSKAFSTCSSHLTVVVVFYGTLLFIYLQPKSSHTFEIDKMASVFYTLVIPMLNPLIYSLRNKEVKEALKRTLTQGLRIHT
Put shortly:
as §1

Test [12] has as its target T12, UniProt E9Q9Z6.
T12 sequence (whole entry): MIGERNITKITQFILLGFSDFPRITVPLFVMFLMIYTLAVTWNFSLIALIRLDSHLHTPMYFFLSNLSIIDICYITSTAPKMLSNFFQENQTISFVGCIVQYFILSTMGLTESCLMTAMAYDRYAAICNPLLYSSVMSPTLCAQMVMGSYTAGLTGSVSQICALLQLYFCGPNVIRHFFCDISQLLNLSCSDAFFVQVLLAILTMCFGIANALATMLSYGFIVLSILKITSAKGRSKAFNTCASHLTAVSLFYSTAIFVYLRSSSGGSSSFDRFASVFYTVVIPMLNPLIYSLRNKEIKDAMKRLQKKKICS
Put shortly: as §1
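Also: active if original authors judged signal statistically different from baseline.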

Take `O=CC=Cc1ccccc1`: the “odorant receptor agonist call” value in test [1], in [2], in [3], in test [4], in [5] and in test [6] was “inactive” throughout. The “odorant receptor agonist call” value in test [7], in [8], in test [9], in test [10] and in test [11] was “inactive” each time.

Turning to `CCCCC(Br)C(=O)O` (centres undefined), the “odorant receptor agonist call” value in [1], in [2], in test [3], in test [4], in test [5] and in test [6] was “inactive” in each case. In addition, the “odorant receptor agonist call” value in test [8], in test [9], in test [10] and in [11] was “inactive” each time. In addition, the “odorant receptor agonist call” value in [7] is “active”.

On to `O=Cc1ccccc1`, for which the “odorant receptor agonist call” value in test [1], in test [2], in [3], in test [4], in test [5] and in [7] was “inactive” throughout. In addition, the “odorant receptor agonist call” value in test [8], in test [9], in [10] and in [11] was “inactive” in each case.

Regarding `CSSC`, the “odorant receptor agonist call” value in test [1], in [2], in test [3], in test [4], in [5] and in test [6] was “inactive” in each case. Further, the “odorant receptor agonist call” value in [7], in [8], in test [9], in [10] and in test [11] was “inactive” each time.

Take `CC(=O)c1cc2c(cc1C)C(C)(C)C(C)CC2(C)C` (centres undefined): the “odorant receptor agonist call” value in test [12] is “active”.
